From article PMC4452166 (Cancer Science, 2015)

How the values were obtained:
FLC-4 cells = test: MTT cytotoxicity assay, FLC-4; type: cell-based, human; conditions: for IC50: read-out: IC50 (cytotoxicity), FLC-4, 48 h
Summary of the method: (§1)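 Human epithelia-derived lines grown in 10% FBS media at 37°C, 5% CO2: FLC-4 in DMEM/F12, MCF7 in Eagle's MEM + 10 μg/mL insulin, HCT116 in McCoy's 5A, AGS/HEK293 in DMEM, TE4 in RPMI. Cells seeded 24 h before test compound, then exposed 48 h at 37°C. MTT 4 h; overnight solubilisation (DMF/acetic acid/HCl/SDS); OD 570 nm. n = 3. IC20 reported as maximum tolerated concentration.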

JKT-beta-del cells = test: MTT cytotoxicity assay, JKT-beta-del; type: cell-based, human; conditions: read-out: IC50 (cytotoxicity), 48 h
Summary of the method: (§2)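 Leukemia lines kept in RPMI medium with 10% FBS and antibiotics, 37°C, 5% CO2. Cells plated directly with test compound and incubated 48 h at 37°C. MTT added for 4 h; formazan dissolved overnight at room temperature in extraction solution (40% dimethylformamide, 2% acetic acid, 0.03 M HCl, 20% SDS); OD 570 nm. Means ± SD, n = 3.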

PEER cells = test: MTT cytotoxicity assay, PEER; type: cell-based, human; conditions: read-out: IC50 (cytotoxicity), 48 h
Summary of the method: as §2

HEK293 cells = test: MTT cytotoxicity assay, HEK293; type: cell-based, human; conditions: for IC50: read-out: IC50 (cytotoxicity), HEK293, 48 h
Summary of the method: as §1

MCF7 cells = test: MTT cytotoxicity assay, MCF7; type: cell-based, human; conditions: for IC50: read-out: IC50 (cytotoxicity), MCF7, 48 h
Summary of the method: as §1

HCT116 cells = test: MTT cytotoxicity assay, HCT116; type: cell-based, human; conditions: for IC50: read-out: IC50 (cytotoxicity), HCT116, 48 h
Summary of the method: as §1

Jurkat cells [1] = test: Western blot of activated caspase-3 and cleaved PARP, Jurkat; type: cell-based, human; conditions: 24 h
Summary of the method: (§3)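 Leukemia cells treated with test compound for 24 h. Equal protein run on reducing SDS-PAGE and transferred to PVDF. Blocked in 1% skim milk; probed for activated caspase-3, cleaved PARP and β-actin; peroxidase secondary antibody; ECL detection.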

HPB-ALL cells [2] = test: MTT cytotoxicity assay, HPB-ALL; type: cell-based, human; conditions: read-out: IC50 (cytotoxicity), 48 h
Summary of the method: as §2

[3] = tested on: low TC4ATS-Cd-sensitive leukemia cell lines and epithelia-derived cell lines except for HEK293; type: cell-based, human; conditions: 50 μM, 24 h, western blot
[4] = tested on: caspase-3 in Jurkat cells; test: Caspase-3 activity assay with fluorogenic substrate in cell lysates; type: cell-based, human; conditions: Ac-DEVD-MCA substrate
AGS cells = test: MTT cytotoxicity assay, AGS; type: cell-based, human; conditions: for IC50: read-out: IC50 (cytotoxicity), 48 h
Summary of the method: as §1

HUT78 cells = test: MTT cytotoxicity assay, HUT78; type: cell-based, human; conditions: read-out: IC50 (cytotoxicity), HUT78, 48 h
Summary of the method: as §2

HPB-ALL cells [5] = test: Western blot of activated caspase-3 and cleaved PARP, HPB-ALL; type: cell-based, human; conditions: 50 μM, 24 h
Summary of the method: as §3

TE4 cells = test: MTT cytotoxicity assay, TE4; type: cell-based, human; conditions: for IC50: read-out: IC50 (cytotoxicity), TE4, 48 h
Summary of the method: as §1

Jurkat cells [6] = test: Lactate dehydrogenase; type: cell-based, human; conditions: 48 h
HL-60 cells = test: MTT cytotoxicity assay, HL-60; type: cell-based, human; conditions: read-out: IC50 (cytotoxicity), HL-60, 48 h
Summary of the method: as §2

Jurkat cells [7] = test: MTT cytotoxicity assay, Jurkat; type: cell-based, human; conditions: read-out: IC50 (cytotoxicity), 48 h
Summary of the method: as §2

Jurkat cells [8] = test: Jurkat xenograft model in SCID mice; type: in vivo; conditions: for tumor weight vs vehicle: day 35 after inoculation; for Survival: tumor-bearing SCID mice
Summary of the method: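 Six-week-old female SCID mice inoculated s.c. with 5 × 10^7 Jurkat cells. From day 20, mice received saline vehicle, test compound 13 mg/kg (13 μmol/kg) or CdCl2 3 mg/kg (13 μmol/kg) i.p. three times weekly for 2 weeks, n = 5 per group. Body weight and tumor size taken three times weekly; volume = long × short² × 1/2. Killed on day 35; tumors, liver, kidney, spleen and lung weighed. Student's t-test.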

[9] = in vivo; cited from earlier work
[10] = 13 μmol/kg i.p. three times weekly for 2 weeks

Row | Compound | IC50 (FLC-4 cells) [µM] | IC50 (JKT-beta-del cells) [µM] | IC50 (PEER cells) [µM] | IC50 (HEK293 cells) [µM] | IC50 (MCF7 cells) [µM] | IC50 (HCT116 cells) [µM] | IC50 (HPB-ALL cells [2]) [µM] | apoptotic events (caspase-3 activation, PARP cleavage) [3] | IC50 (AGS cells) [µM] | IC50 (HUT78 cells) [µM] | caspase-3 activation and cleavage of PARP (HPB-ALL cells [5]) | IC50 (TE4 cells) [µM] | IC50 (HL-60 cells) [µM] | IC50 (Jurkat cells [7]) [µM] | renal atrophy (relative kidney weight) (Jurkat cells [8]; [10]) | tumor weight vs vehicle (Jurkat cells [8]; [10]) | Survival (Jurkat cells [8]; [10]) | further results
1 | cadmium-coordinated thiacalix[4]arene tetrasulfate [TC4ATS-Cd] | 2450 | 275 | 144 | 15 | 2210 | 1500 | 17 | not elicited | 947 | 35 | induced | 2130 | 81 | 6.9 | no significant atrophy | significantly lower | 5/5 | IC20 (FLC-4 cells; read-out: maximum tolerated concentration (=IC20 value), FLC-4, 48 h): 667 µM; IC20 (HEK293 cells; read-out: maximum tolerated concentration (=IC20 value), HEK293, 48 h): 6.8 µM; IC20 (MCF7 cells; read-out: maximum tolerated concentration (=IC20 value), MCF7, 48 h): 1330 µM; IC20 (HCT116 cells; read-out: maximum tolerated concentration (=IC20 value), HCT116, 48 h): 280 µM; cleavage of PARP (Jurkat cells [1]): consistently and markedly upregulated; levels of activated caspase-3 protein (Jurkat cells [1]): upregulated; caspase-3 proteolytic activity [4]: increased its proteolytic activity; IC20 (AGS cells; read-out: maximum tolerated concentration (=IC20 value), 48 h): 505 µM; IC20 (TE4 cells; read-out: maximum tolerated concentration (=IC20 value), TE4, 48 h): 454 µM; LDH release (Jurkat cells [6]): increased LDH release from Jurkat cells in a dose-dependent manner; body weight changes vs vehicle (Jurkat cells [8]; [10]): no significant difference; tumor growth of Jurkat cells (Jurkat cells [8]; 13 mg/kg, xenograft model in mice): significantly suppressed
2 | [Cl][Cd][Cl] [CdCl2, Cadmium chloride, reference compound] | 106 | 30 | 28 | 1.9 | 36 | 47 | 9.8 | not elicited | 60 | 25 | induced | 129 | 27 | 6.5 | notably induced renal atrophy | non-significant decrease | 3/5 | –
3 | O=S(=O)(O)c1cc2c(O)c(c1)Cc1cc(S(=O)(=O)O)cc(c1O)Cc1cc(S(=O)(=O)O)cc(c1O)Cc1cc(S(=O)(=O)O)cc(c1O)C2 [C4ATS, p-tetrasulfonated calix[4]arene] | – | – | – | – | – | – | – | – | – | – | – | – | – | – | – | – | – | dose without toxic effects, acute toxicity [9]: ≥ 100 mg/kg
